Assay results collected from several papers.
Observed: microbial growth

CCCCCCCCCCCCCCN1CCOCC1  MIC (Lodderomyces parapsilosis; broth dilution; ATCC22019; 48 h): > 31.3 µg/mL
Cc1ccc(C)n1-c1ccc(C(=O)NNC=O)cc1  MIC (Aspergillus niger; broth dilution; ATCC6275): 250 µg/mL
c1ccc2c(-c3nc4ccccc4[nH]3)c3ccccc3cc2c1  MIC (Aspergillus niger; ATCC16404): 256 µg/mL
CC(=O)c1ccc(-c2ccc3oc(C(=O)c4cc(O)c(O)c(O)c4)cc3c2)cc1  MIC (Lodderomyces parapsilosis; broth dilution): 2 to 4 µg/mL
Cc1ccc(C)n1-c1ccc(-c2nnc(-c3c(Cl)cccc3Cl)[nH]2)cc1  MIC (Aspergillus niger; broth dilution; ATCC6275): 2 µg/mL
C[C@@H]1[C@H](O)[C@@H](C)/C=C/C=C/C=C/C=C/C=C/C=C/C=C/[C@H](O[C@@H]2O[C@H](C)[C@@H](O)[C@H](N)[C@@H]2O)C[C@@H]2O[C@](O)(C[C@@H](O)C[C@@H](O)[C@H](O)CC[C@@H](O)C[C@@H](O)CC(=O)O[C@H]1C)C[C@H](O)[C@H]2C(=O)O  MIC (Lodderomyces parapsilosis; broth dilution): 0.5 to 1 µg/mL
CN1CCNCC1  MIC (Lodderomyces parapsilosis; broth dilution; ATCC22019; 48 h): > 31.3 µg/mL
CC1=NN(CNc2ccccc2[N+](=O)[O-])C(=O)C1=NNn1c(-c2ccccc2)nc2ccccc2c1=O  MIC (Aspergillus niger; broth dilution): 50.4 µM
Cc1ccc(C)n1-c1ccc(-c2nnc(-c3ccccc3Cl)[nH]2)cc1  MIC (Aspergillus niger; broth dilution; ATCC6275): 8 µg/mL
CCOc1ccc(-c2nc3ccccc3n2Cc2ccccc2)cc1  MIC (Aspergillus niger; ATCC16404): 256 µg/mL
Cc1cc(C)n(C(=O)c2ccc(-n3c(C)ccc3C)cc2)n1  MIC (Aspergillus niger; broth dilution; ATCC6275): > 500 µg/mL
O=C1NN=C(N=Cc2ccc(O)c(O)c2)C1=NNn1c(-c2ccccc2)nc2ccccc2c1=O  MIC (Aspergillus niger; broth dilution): 107 µM
Cc1ccc2nc(-c3cccc(O)c3)[nH]c2c1  MIC (Aspergillus niger; ATCC16404): 128 µg/mL
CCCCCCCCCCCCCCN1CCNCC1  MIC (Lodderomyces parapsilosis; ATCC22019): 0.975 µg/mL
O=c1[nH]c(NCc2ccc(Cl)c(Cl)c2)nc2ncn(CCN3CCOCC3)c12  MIC (Bacteroides fragilis; agar dilution; 48 h): > 32 µg/mL
CCCCCCCCCCCCCCN1CCN(CC(O)(Cn2cncn2)c2ccc(F)cc2F)CC1 (stereo not shown)  MIC (Lodderomyces parapsilosis; broth dilution; ATCC22019; 48 h): > 31.3 µg/mL
Cc1ccc2nc(-c3ccc([N+](=O)[O-])cc3)n(Cc3ccc(Cl)cc3)c2c1  MIC (Aspergillus niger; ATCC16404): 64 µg/mL
CCCCCCCCCCN1CCN(CC(O)(Cn2cncn2)c2ccc(F)cc2F)CC1 (stereo not shown)  MIC (Lodderomyces parapsilosis; broth dilution; ATCC22019; 48 h): 0.015 µg/mL
C=CCn1c(-c2ccc([N+](=O)[O-])cc2)nc2ccccc21  MIC (Aspergillus niger; ATCC16404): 256 µg/mL
CCCCCCCCCCCCN1CCNCC1  MIC (Lodderomyces parapsilosis; broth dilution; ATCC22019; 48 h): 1.95 µg/mL
CC1=NN(CNc2ccc(O)cc2)C(=O)C1=NNn1c(-c2ccccc2)nc2ccccc2c1=O  MIC (Aspergillus niger; broth dilution): 107 µM
C=CCn1c(-c2ccc(OC)c(OC)c2)nc2ccccc21  MIC (Aspergillus niger; ATCC16404): 512 µg/mL
CCCCCCCCCCN1CCNCC1  MIC (Lodderomyces parapsilosis; broth dilution; ATCC22019; 48 h): 15.6 µg/mL
O=[N+]([O-])c1ccc(-c2nc3ccccc3n2Cc2ccccc2)cc1  MIC (Aspergillus niger; ATCC16404): 64 µg/mL
O=c1[nH]c(NCc2ccc(Cl)c(Cl)c2)nc2ncn(CCCCCN3CCOCC3)c12  MIC (Bacteroides fragilis; agar dilution; 48 h): > 32 µg/mL
CC[C@H](C)C[C@H](C)CCCCCCCCC(=O)N[C@H]1C[C@@H](O)[C@@H](NCCN)NC(=O)[C@@H]2[C@@H](O)CCN2C(=O)[C@H]([C@H](O)CCN)NC(=O)[C@H]([C@H](O)[C@@H](O)c2ccc(O)cc2)NC(=O)[C@@H]2C[C@@H](O)CN2C(=O)[C@H]([C@@H](C)O)NC1=O  MIC (Lodderomyces parapsilosis; broth dilution; ATCC22019; 48 h): 1.95 µg/mL
Cc1ccc2nc(-c3ccc([N+](=O)[O-])cc3)[nH]c2c1  MIC (Aspergillus niger; ATCC16404): 512 µg/mL
CCc1cc(Nc2cc(=O)n(CCCCO)c(=O)[nH]2)ccc1C  MIC (Bacteroides fragilis; agar dilution; 48 h): > 32 µg/mL
